Assay results taken from ChEMBL document CHEMBL3997837, “Potent covalent inhibitors of bacterial urease identified by activity-reactivity profiling” (Bioorg Med Chem Lett, 2017).
Counter-ions that a name gives are not always drawn. Calls of active or inactive are those of the source. The calls are words filed in the database; no cut-off is given here.

Columns and labels:
Sporosarcina pasteurii [1] = assay: Competitive inhibition of Sporosarcina pasteurii CCM 2056 urease assessed as reduction in ammonia production preincubated with enzyme followed by addition of varying levels of urea as substrate measured for 120 mins by Lineweaver-Burk plot analysis
[2] = Inhibition of Sporosarcina pasteurii CCM 2056 urease assessed as reduction in ammonia production using urea as substrate measured for 120 mins by phenol-hypochlorite method
[3] = Inhibition of Sporosarcina pasteurii CCM 2056 urease assessed as reduction in ammonia production by measuring initial state enzyme-inhibitor complex using urea as substrate measured for 120 mins by phenol-hypochlorite method
[4] = Inhibition of Sporosarcina pasteurii CCM 2056 urease assessed as reduction in ammonia production by measuring steady state enzyme-inhibitor complex using urea as substrate measured for 120 mins by phenol-hypochlorite method
Sporosarcina pasteurii [5] = assay: Time-dependent Sporosarcina pasteurii CCM 2056 urease assessed as reduction in ammonia production using urea as substrate by phenol-hypochlorite method
[6] = Glutathione reactivity in pH 7.4 PBS measured after 6 to 36 hrs in presence of 1.375 mmol GSH by DTNB reagent based spectrophotometric method
Method in brief: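 Glutathione served as a model reactive-thiol compound. Unreacted GSH was quantified spectrophotometrically by a modified Ellman method, and reaction progress was followed over time up to 36 h.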

Sporosarcina pasteurii [7] = assay: Reversible inhibition of Sporosarcina pasteurii CCM 2056 urease assessed as reduction in ammonia production by measuring recovery of enzyme activity at 10 times IC50 preincubated for 60 mins followed by 100-fold dilution in to PBS containing urea as substrate by Berthelot colorimetric assay relative to control; set-up: Activity: scale not given: the % may be the effect or the level left
BALB/3T3 = assay: Cytotoxicity against mouse BALB/3T3 cells assessed as reduction in cell proliferation after 72 hrs by SRB assay; type: cell-based; settings: balb/3t3, 72 h
Method in brief: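 Mouse BALB/3T3 fibroblasts were scored by SRB assay, with cytotoxicity given as LC50 values.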

[8] = Glutathione reactivity up to 15 mins in presence of 10 mM GSH by 1H NMR analysis
[9] = Inhibition of Proteus mirabilis 543 urease at pH 5.5 assessed as reduction in ammonia production using urea as substrate measured after 15 mins by NaOH-hypochlorite method
Method in brief: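 Intact Proteus mirabilis cells were tested at pH 5.5, matching physiological urine, with 5 mM urea. Inhibitors were added without preincubation, and IC50 was determined.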

[10] = Inhibition of Proteus mirabilis 543 urease at pH 5.5 assessed as reduction in ammonia production using urea as substrate preincubated for 120 mins followed by substrate addition measured after 15 mins by NaOH-hypochlorite method
Method in brief: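 Intact Proteus mirabilis cells were preincubated with inhibitors in PBS for 2 h, then tested at pH 5.5, matching urine acidity, with 5 mM urea. IC50 was determined.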

[11] = Cytotoxicity against mouse BALB/3T3 cells assessed as inhibition of cell proliferation at 100 uM after 72 hrs by SRB assay relative to control; type: cell-based
Method in brief: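 Mouse BALB/3T3 cells were tested by SRB assay at a single concentration of 100, with the result given as percent inhibition of proliferation.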

Proteus mirabilis = assay: Inhibition of Proteus mirabilis 543 urease at pH 5.5 assessed as reduction in ammonia production using urea as substrate followed by substrate addition by NaOH-hypochlorite method; settings: TDE = time-dependent effect

Row | SMILES | mode of inhibition (Sporosarcina pasteurii [1]) | Ki ([2]; read-out: Ki) | Ki ([3]; read-out: Ki) | Ki ([4]; read-out: Ki) | TDI (Sporosarcina pasteurii [5]) | Activity (Sporosarcina pasteurii [7]) | other results
1 | COC(=O)/C=C/C1=CC(=O)CCC1 | Active | 0.694 µM | 46.5 µM | 0.766 µM | Active | 23.6% | K [6]: 0.0703 M⁻¹ s⁻¹; log K [6]: 0.63
2 | N#C/C=C/C1=CC(=O)CCC1 | Active | 0.784 µM | 55.1 µM | 0.931 µM | Active | 27.2% | 
3 | O=C(O)/C=C/C1=CC(=O)CCC1 | Active | 17.8 µM | 189 µM | 19.5 µM | Active | 38.1% | 
4 | CCC(C)OC(=O)/C=C/C(=O)OC(C)CC (configuration not stated) | Active | 64.2 µM | 907 µM | 59.2 µM | Active | 46% | 
5 | CC#CC(=O)OCC | Active | 126 µM | 1270 µM | 117 µM | Active | 47.3% | 
6 | CCOC(=O)/C=C/C(=O)C(=O)OCC | Active | 0.0928 µM | 32.8 µM | 0.113 µM | Active | 8.9% | 
7 | C#CC(=O)O [PROPIOLIC ACID] | Active | 44.4 µM | 729 µM | 43.5 µM | Active | 40.9% | 
8 | O=C(O)C#Cc1ccccc1 | Active | 37.1 µM | 584 µM | 40.3 µM | Active | 39.2% | 
9 | CCOC(=O)C#Cc1ccccc1 | Active | 52.3 µM | 814 µM | 47.1 µM | Active | 44.7% | 
10 | O=C1C=CCC1 | Active | 0.291 µM | 11.2 µM | 0.232 µM | Active | 15.3% | K [6]: 0.487 M⁻¹ s⁻¹; log K [6]: 1.5; LC50 (BALB/3T3): 86.5 µM
11 | CC(C)OC(=O)/C=C/C(=O)OC(C)C | Active | 42.4 µM | 678 µM | 38.6 µM | Active | 41.2% | 
12 | CC#CC(=O)O | Active | 109 µM | 1130 µM | 97.5 µM | Active | 47.4% | 
13 | CCOC(=O)/C=C/c1ccc([N+](=O)[O-])cc1 | Active |  |  |  |  |  | Ki [2]: Not Active; Ki [3]: Not Active; Ki [4]: Not Active; inhibition (Sporosarcina pasteurii [7]): inactive
14 | CCOC(=O)/C=C/C(=O)O [ETHYL FUMARATE] | Active | 52.4 µM | 888 µM | 59.1 µM | Active | 45.6% | 
15 | COC(=O)C#CC(=O)OC | Active | 0.00977 µM | 0.973 µM | 0.0124 µM | Active | 9.2% | Drug metabolism [8]: Metabolite detected; K [6]: 6.47 M⁻¹ s⁻¹; log K [6]: 2.59; LC50 (BALB/3T3): 29.8 µM
16 | CC(=O)NO [ACETOHYDROXAMIC ACID] |  | 3.3 µM |  |  |  | 29.1% | IC50 ([9]; read-out: IC50): 169 µM; IC50 ([10]; read-out: IC50): 91.4 µM
17 | CCOC(=O)/C=C/C(=O)OC(C)(C)C | Active | 22.1 µM | 425 µM | 25.7 µM | Active | 39.3% | 
18 | O=C1C=CCCC1 | Active | 0.766 µM | 22.8 µM | 0.267 µM | Active | 27.2% | inhibition at 72 h, 100 µM [11]: 29.8%; K [6]: 0.37 M⁻¹ s⁻¹; log K [6]: 1.35
19 | CCOC(=O)C#CC(=O)OCC | Active | 0.0102 µM | 0.852 µM | 0.00744 µM | Active | 8.8% | 

Row | SMILES | mode of inhibition (Sporosarcina pasteurii [1]) | Ki ([2]; read-out: Ki) | Ki ([3]; read-out: Ki) | Ki ([4]; read-out: Ki) | TDI (Sporosarcina pasteurii [5]) | Activity (Sporosarcina pasteurii [7]) | other results
20 | CCCCOC(=O)/C=C/C(=O)OCCCC | Active | 53.7 µM | 847 µM | 66.7 µM | Active | 45.1% | 
21 | O=C1C=C(/C=C/C(=O)c2ccccc2)CCC1 | Active | 0.592 µM | 26.8 µM | 0.493 µM | Active | 21.5% | 
22 | COC(=O)/C=C\C(=O)OC [DIMETHYL MALEATE] |  |  |  |  |  |  | Ki [2]: Not Active; Ki [3]: Not Active; Ki [4]: Not Active; inhibition (Sporosarcina pasteurii [7]): inactive
23 | Cc1ccc(C(=O)/C=C/C(=O)O)cc1 | Active | 6.36 µM | 77.1 µM | 6.64 µM | Active | 32.7% | inhibition at 72 h, 100 µM [11]: 31.3%; K [6]: 0.333 M⁻¹ s⁻¹; log K [6]: 1.3
24 | O=C(O)/C=C(\CC(=O)O)C(=O)O [ACONITIC ACID] | Active | 6.13 µM |  |  | Active | 33.8% | 
25 | Cc1ccc(/C=C/C(=O)O)cc1 | Active | 34.2 µM | 633 µM | 32.2 µM | Active | 39.9% | 
26 | C=C=CC(=O)OCC | Active | 2.52 µM | 162 µM | 2.27 µM | Active | 29.1% | 
27 | COC(=O)/C=C/C1=CC(=O)CC1 | Active | 0.285 µM | 16.7 µM | 0.316 µM | Active | 16.7% | inhibition at 72 h, 100 µM [11]: 35.2%; K [6]: 0.166 M⁻¹ s⁻¹; log K [6]: 0.998
28 | COC(=O)/C=C/C(=O)OC [DIMETHYL FUMARATE] | Active | 21.3 µM | 311 µM | 21.7 µM | Active | 36.8% | Drug metabolism [8]: Metabolite detected; K [6]: 2.62 M⁻¹ s⁻¹; log K [6]: 2.2; LC50 (BALB/3T3): 39.7 µM
29 | C=C=CC(=O)NCc1ccccc1 |  |  |  |  |  |  | Ki [2]: Not Active; Ki [3]: Not Active; Ki [4]: Not Active; inhibition (Sporosarcina pasteurii [7]): inactive
30 | CCOC(=O)/C=C/c1ccccc1 [ETHYL CINNAMATE] |  |  |  |  |  |  | inhibition (Proteus mirabilis): Tde; IC50 [9]: Not Active; IC50 [10]: Not Active; Ki [2]: Not Active; inhibition at 72 h, 100 µM [11]: 29.1%; Ki [3]: Not Active; Ki [4]: Not Active; K [6]: 1.21e-05 M⁻¹ s⁻¹; log K [6]: -3.14; inhibition (Sporosarcina pasteurii [7]): inactive
31 | O=C(O)/C=C\C(=O)O [MALEIC ACID] |  |  |  |  |  |  | Ki [2]: Not Active; Ki [3]: Not Active; Ki [4]: Not Active; inhibition (Sporosarcina pasteurii [7]): inactive
32 | CCOC(=O)/C=C/C(=O)OCC | Active | 11.1 µM | 21.7 µM | 12 µM | Active | 34.3% | 
33 | CCOC(=O)/C=C/c1ccc(C)cc1 |  |  |  |  |  |  | Ki [2]: Not Active; Ki [3]: Not Active; Ki [4]: Not Active; inhibition (Sporosarcina pasteurii [7]): inactive
34 | C#CC(=O)OC | Active | 46 µM | 804 µM | 50.5 µM | Active | 41.5% | 
35 | CC(=O)/C=C/C1=CC(=O)CCC1 | Active | 21.2 µM | 205 µM | 21.3 µM | Active | 38.8% | 
36 | O=C(O)/C=C/c1ccc([N+](=O)[O-])cc1 | Active | 11.9 µM | 323 µM | 15.7 µM | Active | 35.8% | 
37 | CCOC(=O)/C=C/C(=O)c1ccccc1 | Active | 3.96 µM | 29.2 µM | 1.21 µM | Active | 30.2% | K [6]: 2.18 M⁻¹ s⁻¹; log K [6]: 2.12; LC50 (BALB/3T3): 24.5 µM
38 | COC(=O)/C=C(\CC(=O)OC)C(=O)OC | Active | 5.21 µM |  |  | Active | 31.5% | 
